The series deals with Alpha-1-acid glycoprotein 1 (Homo sapiens, UniProt P02763). Kind of series: Ability to inhibit the binding of E-selectin to human recombinant AGP (alpha-1 acid glycoprotein) in a E-selectin assay. The essentials:
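ELISA read-out. Soluble E-selectin binding to human recombinant AGP bearing five sLex per molecule. Compounds screened at 5 mM, with percent inhibition recorded.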

Alpha-1-acid glycoprotein 1, sequence (P02763 whole entry): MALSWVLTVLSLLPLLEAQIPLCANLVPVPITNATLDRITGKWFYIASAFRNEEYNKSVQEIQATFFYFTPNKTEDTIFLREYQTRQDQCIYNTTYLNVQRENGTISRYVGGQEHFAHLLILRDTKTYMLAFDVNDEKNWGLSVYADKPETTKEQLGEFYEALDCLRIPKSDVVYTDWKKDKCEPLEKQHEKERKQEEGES

As to `CC(C)(C)c1ccc(COc2ccsc2C(=O)NCC2OC(CC(=O)N[C@@H](CCC(=O)O)C(=O)O)C(O)C(O)C2O)cc1` (stereo not given in full), the Inhibition is 43%.

As to `CC(=O)N[C@H]1[C@H]([C@H](O)[C@H](O)CO)O[C@@](O[C@H]2[C@@H](O)[C@@H](CO)O[C@@H](O[C@@H]([C@H](O[C@@H]3O[C@@H](C)[C@@H](O)[C@@H](O)[C@@H]3O)[C@H](C=O)NC(C)=O)[C@H](O)CO)[C@@H]2O)(C(=O)O)C[C@@H]1O` [SIALYL LEWIS X], the IC50 was 8 mM.

Turning to `O=C(O)CC[C@H](NC(=O)CC1OC(CNC(=O)CC(=O)Nc2ccc(Cl)cc2Cl)C(O)C(O)C1O)C(=O)O` (stereo not given in full), the Inhibition turned out to be 45%.

Take `Cc1ccc(COc2ccsc2C(=O)NCC2OC(CC(=O)N[C@@H](CCC(=O)O)C(=O)O)C(O)C(O)C2O)cc1` (stereo not given in full): the Inhibition was determined as 42%.

`C[C@@H](NC(=O)c1ccccc1C(=O)NCC1OC(CC(=O)N[C@@H](CCC(=O)O)C(=O)O)C(O)C(O)C1O)c1ccccc1` (stereo not given in full): the IC50 amounted to 5 mM.

As a reminder, the Inhibition is the relative decrease from the control value, in per cent. As usually defined, the IC50 is the concentration that gives 50% inhibition.

For the origin of these results see ChEMBL document CHEMBL1135910, “Beta-C-mannosides as selectin inhibitors” (J Med Chem, 2002).
